An excerpt weighted towards active compounds, which were near 2% of everything screened.
TROY signal inh: blocks TROY-dependent signaling in reporter cells; Q293 LMP1-TROYcd NF-kB luciferase reporter, 4 h; AID 1347056; 0.98% of 360,000 active; inhibition, % at 10 µM;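 active = compounds whose plate-normalised and pattern-corrected inhibition of the luciferase reporter signal at the single screening dose is 50% or more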
LGR2 inh: blocks bursicon-induced cAMP signaling via Drosophila LGR2. 0.35% of 380,000 active. HEK293 LGR2, CRE-luciferase, bursicon-stimulated, 4 h. inhibition, % at 9.99 µM;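 active = drop in luminescence signal, shown as inhibition above about 50% in the replicate tests, limit read from the data, passing the limit was not always enough; inconclusive = probably only some replicates passing the limit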;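 also: agonist challenge used bursicon conditioned medium at about half maximal strength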
TWEAK-Fn14 inh: TWEAK-Fn14 signaling inhibition; TWEAK-stimulated Fn14 reporter cells, luciferase luminescence, 8 h; inhibition, % at 10 µM; 2% of 360,000 active; in the data active = inhibition above about 50%
CaV13 ICDI inh: Primary screen for inhibitors of IQ motif and Ca2+-dependent inactivation inhibitor domain binding in CACNA1D, Förster resonance energy transfer in living cells, …; HEK cells, CFP/YFP FRET ICDI-IQ, plate reader, 10 min; percent FRET-ratio fall versus neutral wells; inhibition, % at 12.3 µM; 0.098% of 340,000 active; AID 743397;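 active = mean replicate inhibition of at least 30% and at least 1% of replicates passing that level; inconclusive = only one of the two criteria is met; inactive = neither criterion is met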
XiGFP reactiv: reactivates the inactive X chromosome in mouse fibroblasts; XiGFP mouse fibroblasts, % GFP-positive cells imaging, 3 d; cells co-treated with 5-aza-dC sensitizer; scaled so ellipticine positive control = 100%; activation, % at 7.58 µM; 0.055% of 360,000 active;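 active = mean normalized replicate activation at least 10% and every replicate at or above 10%; inconclusive = only one of the two criteria met; inactive = mean below 10% and not all replicates reach 10%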
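Assay system: SV40-immortalized XiGFP fibroblast cells, line 68-5-11; buffer or medium: DMEM plus 5-aza-dC sensitizer; compound: one concentration, pinned; timing: compounds 3 days, fix/stain 15 min at room temperature; benchmarks: positive control ellipticine, 6 µM final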
Hits are given with their value; i = inactive; ? = inconclusive; nt = not tested or not shown; + = active, no number.

SMILES	TROY signal inh	LGR2 inh	TWEAK-Fn14 inh	CaV13 ICDI inh	XiGFP reactiv
O=C(CNC(=O)c1ccccc1)c1ccccc1	i	i	50	i	i
Cc1c(-c2cccc(Cl)c2)nc2ccccc2c1C(=O)OCC(=O)Nc1ccc2c(c1)OCO2	i	i	52.4	i	i
C/C(N=Nc1nc2ccccc2s1)=N\Nc1ccccc1O	i	i	80	i	i
CS(=O)(=O)Nc1ccc(-c2cnc3cccnn23)cc1	i	i	65	i	i
C[C@H](NC(=O)C[C@@H]1CC[C@H](NC(=O)CN2CCOCC2)[C@@H](CO)O1)c1ccccc1	nt	i	nt	nt	i
O=c1c2ccccc2oc2cc(C#Cc3ccccn3)ccc12	i	i	65	i	i
Cn1ncc2c(Nc3cccc(Cl)c3)nc(Nc3cccc(Cl)c3)nc21	i	i	60	i	i
CC1(C)Cc2ccccc2C(/C(=N\Nc2cccc(Cl)c2)C(N)=O)=N1	i	i	56	i	i
c1ccc(N2CCN(c3nc4cc5c(cc4s3)OCO5)CC2)cc1	i	nt	i	nt	nt
COc1ccccc1C(=O)N1C[C@H]2[C@@H](c3ccccc31)[C@@H](CO)N2Cc1ccc(F)cc1	nt	i	nt	nt	i
Cc1cccn2c(=O)c3cc(C#N)c(=NC(=O)c4cccs4)n(CC(C)C)c3nc12	i	nt	i	+	i
Cc1noc(C)c1NC(=O)Nc1ccc2c(c1)C(=O)N([C@@H](C)CO)C[C@@H](C)[C@@H](CN(C)C)OCCCC[C@H](C)O2	nt	i	nt	nt	i
CN(CCC#N)C(=O)COC(=O)c1ccccc1C(=O)c1ccc(Cl)c([N+](=O)[O-])c1	55	nt	i	i	i
CNC(=O)C[C@@H]1CC[C@@H]2[C@H](COc3ccc(NC(=O)C(C)C)cc3C(=O)N2C)O1	nt	i	nt	nt	i
CCOC(=O)CSc1nc2cc3c(cc2cc1C#N)OCCO3	57.3	i	i	i	i
CCOc1ccc(-c2noc(CCC(=O)O)n2)cc1	i	i	71	i	i
CC1CCCN(C(=O)c2ccc(S(=O)(=O)N3CCC(c4nc5ccccc5s4)CC3)cc2)C1 (configuration not stated)	52	nt	57	i	nt
O=C(/C=C/Nc1ccccc1)c1ccccc1	i	nt	i	nt	nt
O=S(=O)(N[C@H]1CC[C@@H](CCn2cc(C3CC3)nn2)O[C@@H]1CO)c1ccc(F)cc1	nt	i	nt	nt	i
Oc1cccc2c(NC(=S)Nc3ccc(OC(F)F)cc3)cccc12	i	i	90.8	i	i
O=C1S/C(=C\c2ccc(O)c([N+](=O)[O-])c2)C(=O)N1c1ccccc1Cl	54	i	i	i	i
O=C1C=CC2=C3c4cc(O)c(O)cc4CC3(O)COC2=C1O (configuration not stated)	i	i	86	nt	nt
CS(=O)(=O)c1ccc(Sc2nc3ccccc3s2)c([N+](=O)[O-])c1	i	nt	99.3	nt	nt
COc1ccc(C(C)=O)cc1CSc1nnc(Nc2ccccc2)s1	i	i	70	i	i
CN1C(=O)c2cc(NC(=O)c3ccc(F)cc3)ccc2OC[C@H]2O[C@@H](CC(=O)NCC3CCCCC3)CC[C@H]21	nt	i	nt	nt	i
SMILES	TROY signal inh	LGR2 inh	TWEAK-Fn14 inh	CaV13 ICDI inh	XiGFP reactiv
CCC(=O)N(C)C[C@@H]1Oc2cc(C#CC3CCCC3)ccc2S(=O)(=O)N([C@@H](C)CO)C[C@@H]1C	nt	i	nt	nt	i
C[C@@H]1CCCCO[C@@H](CN(C)C(=O)c2ccccc2)[C@H](C)CN([C@@H](C)CO)C(=O)c2cc(NC(=O)Cc3ccccc3)ccc2O1	nt	i	nt	nt	i
C[C@@H]1CN([C@H](C)CO)S(=O)(=O)c2ccc(C#C[C@@H](C)O)cc2O[C@@H]1CN(C)C(=O)CC1CC1	nt	i	nt	nt	i
Cc1cccc(S(=O)(=O)N2[C@@H]3Cn4c(cccc4=O)[C@H]2[C@@H](C(=O)NC2CCC2)[C@@H]3CO)c1	nt	i	nt	nt	i
O=C(C[C@@H]1C[C@H]2c3cc(NC(=O)C4CCOCC4)ccc3O[C@H]2[C@@H](CO)O1)NCc1ccccc1	nt	i	nt	nt	i
COc1ccc(S(=O)(=O)N(CCCN2CCCC2=O)Cc2cc3cc(C)c(C)cc3[nH]c2=O)cc1	i	nt	94	i	nt
O=C(C[C@@H]1CC[C@@H]2[C@H](COC[C@H](O)CN2C(=O)c2ccc3c(c2)OCO3)O1)NCCN1CCCCC1	nt	i	nt	nt	i
c1ccc(C[n+]2cccc(-c3ccccc3)c2)cc1	90	i	91	i	i
Cc1ccc2nc(-c3ccc(NC(=O)C4CCCO4)cc3)[nH]c2c1 (configuration not stated)	i	60	70	i	nt
C[C@@H]1CN([C@H](C)CO)C(=O)c2cc(NC(=O)CCC(F)(F)F)ccc2O[C@H]1CN(C)C	nt	i	nt	nt	i
